Compound activity deposited in PubChem BioAssay by several laboratories.
This is one part of a sample in which hits are shown more often than they occur.
CHOP UPR activ – activators of apoptotic arm of unfolded protein response (CHOP) | CHO-CHOP luciferase reporter, UPR activation, luminescence; percent of tunicamycin response over DMSO baseline | activation, % at 10 µM | actives 0.34% (n = 330,000) | AID 449763;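 active means at 10 µM dose, activation of 40% or more, normalized to positive control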;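 further: 100% = tunicamycin at 10 µg/mL and 0% = DMSO alone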
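Test system: CHO-CHOP cells, stable luciferase reporter of PERK-eIF2a-CHOP signalling | Quantity: 500 CHO-CHOP cells per well | Buffer or medium: F12 plus 10% serum | Compound dosing: 10 µM single point, 0.5% DMSO | Schedule: 6 h compound treatment, 37 °C | Signal: Luciferase luminescence | Control set: Tunicamycin high control, DMSO low control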
VLA-4 inh – inhibition in a human VLA-4 binding assay; P13612; VLA-4 expressing cells, ligand binding flow cytometry; inhibition, % (about 7 µM as worked out from the volumes in the protocol); actives 0.2% (n = 330,000); AID 2557; in the data active means inhibition above about 50%
CHOP inhibitor – CHOP inhibition in unfolded protein response. inhibition, % at 10 µM. actives 3.8% (n = 220,000). CHO-K1 CHOP-promoter luciferase, tunicamycin-induced, 15-18 h;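 active means compounds that reduced the stress-induced luciferase reporter signal by more than about 70% of percent inhibition, limit read from the data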;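 further: 0% = tunicamycin plus vehicle and 100% = wells without tunicamycin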
B2AR ag – human beta-2 adrenergic receptor agonism by FAP; P07550; Am2.2-beta2AR cells, FAP receptor internalization, flow cytometry; response, % (test concentration not listed); actives 0.43% (n = 340,000); AID 504454;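 active means response above a set limit, near 3 SD of response in nonfluorescent compounds, cut at about 42% in these data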
Target sequence (P07550 whole entry, looked up): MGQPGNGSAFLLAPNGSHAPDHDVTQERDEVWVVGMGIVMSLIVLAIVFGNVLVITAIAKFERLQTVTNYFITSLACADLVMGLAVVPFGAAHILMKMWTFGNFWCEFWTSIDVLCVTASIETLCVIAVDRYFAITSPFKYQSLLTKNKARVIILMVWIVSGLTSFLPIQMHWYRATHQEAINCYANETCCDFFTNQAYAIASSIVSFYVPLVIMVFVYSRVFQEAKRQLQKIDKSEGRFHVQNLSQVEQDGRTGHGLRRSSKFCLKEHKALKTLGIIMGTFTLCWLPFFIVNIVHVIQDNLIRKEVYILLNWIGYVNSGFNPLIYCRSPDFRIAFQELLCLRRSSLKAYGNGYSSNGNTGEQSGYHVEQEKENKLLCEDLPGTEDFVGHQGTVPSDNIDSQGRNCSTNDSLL
UPR XBP1 act – adaptive UPR (XBP1) activation; activation, % at 20 µM; actives 0.33% (n = 330,000); AID 463104; CHO-XBP1 luciferase reporter, IRE1-XBP1 UPR activation, luminescence; percent of tunicamycin response, DMSO as zero;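 active means versus positive control, 20 µM dose yields 30% or more activation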;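 further: 100% = tunicamycin at 10 µg/mL and 0% = DMSO only wells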
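Assay system: IRE1-XBP1 luciferase reporter CHO line. Input: 1000 cells/well. Buffer or medium: F12 with 10% serum. Doses: 20 µM, 1% DMSO. Times: overnight seeding at 37 °C, 6 h compound treatment at 37 °C. Technique: Steady-Glo luciferase glow luminescence, 10 min after reagent addition.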
CHOP inh conf – confirmation of CHOP induction inhibitors. shares compounds with CHOP inhibitor. CHO-CHOP promoter luciferase reporter, tunicamycin-induced, luminescence. inhibition, % at 10 µM. actives 45% (n = 2,100). AID 504437;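 active means mean of three repeat readings of reporter signal inhibition above a set limit, cut at about 70% in these data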;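 further: 0% = tunicamycin plus vehicle and 100% = wells lacking tunicamycin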
UPR CHOP confirm – apoptotic UPR (CHOP) activation, confirmed; CHO-CHOP cells, CHOP-luciferase reporter luminescence; percent of tunicamycin response, DMSO as zero; actives 64% (n = 1,000); activation, % at 10 µM; shares compounds with CHOP UPR activ; in the data active means activation above about 33%;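 further: 0% = DMSO wells and 100% = tunicamycin 10 µg/mL wells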
XBP1 UPR conf – adaptive UPR (XBP1) activation, confirmed | actives 63% (n = 1,000) | CHO-XBP1 IRE1-XBP1 luciferase reporter, luminescence | activation, % at 20 µM | shares compounds with UPR XBP1 act | AID 485299;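 active means reporter signal at least 30% of the positive control's activation in two or more of four replicate wells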;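 further: plate controls were DMSO negative control for no effect and tunicamycin 10 µg/mL positive control for full effect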
Beta2AR ag CP1 – agonists of human beta-2 adrenergic receptor | percent response (surface receptor), % at 10 µM | shares compounds with B2AR ag | actives 25% (n = 1,100) | Am2.2-beta2AR cells, FAP surface receptor, flow cytometry; hits give low values;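 active means surface receptor percent response at or below 58%, roughly 3 SD from nonfluorescent compounds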
B2AR FAP counter – fluorescence artifact in beta-2AR agonist FAP counterscreen | shares compounds with B2AR ag | Am2.2 cells, FAP fluorogen flow cytometry; hits give low values | calls only at 10 µM | 1,100 tested, under 10 active | AID 588765;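 active means percent response below a set limit in fluorescence channel 1 and below 50% in channel 8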
* hit, by the source's call; i = inactive; x = not tested or not shown.

SMILES | CHOP UPR activ | VLA-4 inh | CHOP inhibitor | B2AR ag | UPR XBP1 act | CHOP inh conf | others
CN1C(=O)C(C)(C2=CCCCC2)C(=O)NC1=S (centres undefined) | x | x | x | 0 | x | x
C/C=C(\C)C(=O)OC1C(C)=C2C(C1OC(=O)CCCCC)C(C)(OC(C)=O)CC(OC(=O)CCC)C1(O)C2OC(=O)C1(C)O (centres undefined) | 22 | -20 | 105* | x | 61* | 125*
COC(=O)[C@]12OC[C@]34C([C@@H](O)[C@@H]1O)[C@]1(C)CC(=O)C(O)=C(C)[C@@H]1C[C@H]3OC(=O)[C@H](O)[C@@H]24 (some centres undefined) | -5 | x | 104* | 42* | -4 | 108* | Beta2AR ag CP1=64;B2AR FAP counter=i
CCCn1c(C)c(C(=O)c2ccc3ccccc3c2)c2ccccc21 | x | x | -18 | x | x | x
NC(=NCCC[C@H](N)C(=O)O)N[N+](=O)[O-] | x | x | 0 | x | x | x
C[C@H]1C[C@@H](C)C(=O)[C@@H]([C@H](O)CC2CC(=O)NC(=O)C2)C1 | -5 | 0 | 103* | 21 | -5 | 110*
Nc1ccccc1C(=O)OCC(=O)N1CCc2ccccc21 | 5 | x | -8 | -2 | 4 | x
CCOc1ccc(N2C(=O)/C(=C\c3cccs3)C(=O)NC2=S)cc1 | 268* | 7 | 106* | x | -7 | -100 | UPR CHOP confirm=63*
O=c1c(C=NCc2cccs2)c(O)n(C2CCCCC2)c(=O)n1C1CCCCC1 | -3 | 4 | 25 | 9 | -2 | x
Cc1cc(C)cc(N2C(=O)NC(=O)/C(=C\C=C\c3ccco3)C2=O)c1 | x | 35 | 107* | 59* | x | -16
O=C1NC(=S)NC(=O)C1=Cc1ccc(Br)s1 | 72* | 32 | x | 54* | -5 | x | UPR CHOP confirm=119*
COCCNC(=O)c1c(N)n(Cc2ccco2)c2nc3ccccc3nc12 | -3 | -10 | 33 | -5 | -1 | x
CC(C)(C)C(=O)N1Cc2cnnn2-c2ccccc2C1C#N (centres undefined) | x | x | x | -8 | x | x
C[C@]12Cc3cn4c(nc3C=C1CCC1C2CC[C@@]2(C)[C@H]1CC[C@@]2(O)C#N)nc1ccccc14 (some centres undefined) | x | x | 7 | x | x | x
N=C(N)c1c(O)n(C2CCCCC2)c(=O)n(C2CCCCC2)c1=O | 0 | -5 | 108* | 10 | 7 | 73*
Cc1ccccc1-n1c(/C=C/c2ccccn2)nc2ccccc2c1=O | 3 | 4 | -22 | 7 | -1 | x
COc1ccc(-c2ccc(OC)c(OC)c2OC)cc1 | x | x | x | 3 | x | x
O=C(CSC1c2ccccc2-c2ccccc21)N/N=C/c1ccccc1O | -3 | -3 | 100* | -14 | 1 | 118*
CCC1CCC(C)N(N=O)C1 (centres undefined) | x | x | x | 3 | x | x
CCOC(=O)C1(CCOc2ccccc2)CCN(Cc2ccc(C)s2)CC1 | -1 | 7 | 101* | 5 | -2 | 57
O=c1[nH]c(=O)n(CCC2=CCCCC2)c(O)c1/C=N/Nc1ccccc1 | 2 | 14 | 61 | 7 | -1 | x
Cc1cccc(-n2c(/C=C/c3ccc([N+](=O)[O-])o3)nc3ccccc3c2=O)c1 | 43* | -317 | -85 | -121 | 12 | x | UPR CHOP confirm=37*
Clc1ccc(CCC(Cn2ccnc2)Sc2c(Cl)cccc2Cl)cc1 (centres undefined) | 0 | 48 | x | 17 | -10 | x
CCC(C)NC(=O)c1c(N)n(CC2CCCO2)c2nc3ccccc3nc12 (centres undefined) | 1 | 0 | 96* | 2 | 1 | 103*
C[C@]12CC[C@H]3[C@@H](CCC4C[C@H](O)CC[C@@]43C)[C@@H]1CC[C@@H]2O (some centres undefined) | x | x | -9 | x | x | x
SMILES | CHOP UPR activ | VLA-4 inh | CHOP inhibitor | B2AR ag | UPR XBP1 act | CHOP inh conf | others
O=C1NC(=O)N(Cc2ccccc2)C(=O)/C1=C\c1ccco1 | 2 | 26 | 106* | 58* | 71* | -47 | XBP1 UPR conf=29*
CN1C2CCC1/C(=C/c1ccccn1)C(=O)/C2=C\c1ccccn1 | x | 22 | 108* | 32 | x | 111*
O=C1NC(=O)C(=Cc2ccc(-c3cc(Cl)ccc3[N+](=O)[O-])o2)C(=O)N1 | x | x | 105* | 2 | x | -60
CP(=O)(O)C1=CCNCC1 | x | x | 1 | x | x | x
O=C(O)c1cccc2c1NC(c1cccc([N+](=O)[O-])c1)C1CC(Sc3ccccc3[N+](=O)[O-])C(Cl)C21 (centres undefined) | -1 | x | 51 | 2 | -3 | x
CN(C)C(=S)SSC(=S)N(C)C | x | 36 | 106* | 18 | x | -134
CSc1cccc(NP2(=O)OCC(C)([N+](=O)[O-])CO2)c1 (centres undefined) | x | x | x | -1 | x | x
CCc1ccc(NP(=O)(Oc2ccccc2F)Oc2ccccc2F)cc1 | -1 | 0 | 98* | 12 | -4 | 102*
O=C1NC(=O)C(=Cc2ccc(SC3CCCCC3)o2)C(=O)N1 | 2 | -11 | 108* | 7 | 1 | 55
Cc1ccc(N2C(=O)NC(=O)/C(=C/c3cnn(-c4ccc(C)cc4)c3)C2=O)cc1 | 87* | 16 | 102* | 23 | 3 | -79 | UPR CHOP confirm=93*
CC1(C)CN=C(Nc2ccc(F)c(Cl)c2)S1 | 2 | 3 | -13 | 3 | 2 | x
Cc1ccc(NP(=O)(Oc2ccccc2F)Oc2ccccc2F)cc1 | 0 | -4 | 98* | -2 | -2 | 101*
CCC(C)NC(=O)c1c(N)n(CCCOC)c2nc3ccccc3nc12 (centres undefined) | -1 | -11 | 26 | -5 | 3 | x
CC1CCCCN1C(=O)Cn1cc(C=C2C(=O)N(C)C(=O)N(C)C2=O)c2ccccc21 (centres undefined) | 0 | -15 | x | 7 | -3 | x
O=c1c2ccccc2nc(/C=C/c2ccc([N+](=O)[O-])o2)n1-c1ccc(O)cc1 | 94* | x | -129 | -291 | 21 | x | UPR CHOP confirm=37*
